S1P4 antagonist: antagonists of human S1P4 receptor | O95977 | S1P4-expressing cells, antagonist mode, reporter read-out | inhibition, % at 4.98 µM | 220,000 tested, 0.26% active | AID 1510; in the data active means inhibition above about 29%;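 further: 0% = wells stimulated with agonist and 100% = vehicle wells without agonist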
NPY2 pot ag: potentiates or activates human NPY-Y2 receptor | P49146 | cells expressing NPY-Y2, potentiator/agonist read-out | activation, % at 3.6 µM | 220,000 tested, 0.45% active; in the data active means activation above about 27%;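 further: cells stimulated with NPY near EC25 plus isoproterenol at EC100; 0% = vehicle plus submaximal agonist and 100% = vehicle plus saturating agonist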
Target sequence (P49146 whole entry, looked up): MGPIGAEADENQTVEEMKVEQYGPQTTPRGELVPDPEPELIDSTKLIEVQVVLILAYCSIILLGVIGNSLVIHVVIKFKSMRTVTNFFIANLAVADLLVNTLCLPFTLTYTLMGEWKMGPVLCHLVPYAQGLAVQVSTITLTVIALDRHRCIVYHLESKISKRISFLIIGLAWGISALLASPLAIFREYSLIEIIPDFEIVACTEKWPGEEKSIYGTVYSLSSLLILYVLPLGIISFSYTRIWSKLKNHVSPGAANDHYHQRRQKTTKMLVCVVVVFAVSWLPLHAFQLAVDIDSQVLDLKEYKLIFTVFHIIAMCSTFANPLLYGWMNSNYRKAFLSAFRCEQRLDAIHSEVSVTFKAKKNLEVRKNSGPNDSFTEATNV
S1P4 agonist: activates the human S1P4 receptor. S1P4-expressing cell line, agonist reporter assay. 220,000 tested, 0.35% active. activation, % at 4.98 µM; in the data active means activation above about 11%;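 further: 0% = DMSO vehicle and 100% = reference agonist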
NPY-Y1 antag: NPY-Y1 (human) receptor antagonism | 200,000 tested, 1% active | HEK293-CNG Y1 cells, membrane potential fluorescence; NPY at EC95, then isoproterenol | P25929 | AID 1040 | inhibition, % at 3.6 µM;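 active means inhibition above the campaign mean inhibition of all tested compounds plus 3 SD, cut at about 20% in these data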;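 further: 0% = DMSO wells given NPY plus isoproterenol and 100% = isoproterenol alone without NPY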
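Material: HEK293 cells with Y1 receptor plus CNG channel; times: compound incubation 1 h at room temperature, readout 45 min post-stimulation; signal: fluorescence, membrane potential probe; read-out basis: fluorescence ratio normalized to % inhibition between controls; benchmarks: full-block control isoproterenol-only wells, zero-block control NPY plus isoproterenol wells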
NPY1 pot ag: potentiators or agonists of human neuropeptide Y receptor Y1. 220,000 tested, 0.37% active. AID 1304. NPY-Y1 expressing cells, potentiator/agonist activation. P25929. activation, % at 3.6 µM; in the data active means activation above about 33%, passing the limit was not always enough;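 further: cells stimulated with NPY at EC10 then isoproterenol at EC100; 0% = low agonist plus stimulus and 100% = saturating agonist plus stimulus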
NPY Y2 blocker: NPY-Y2 (human) receptor antagonism; P49146; NPY-Y2 expressing cells, antagonist mode; inhibition, % at 2.7 µM; 140,000 tested, 0.99% active; AID 793;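 further: 0% = vehicle with agonist challenge and 100% = reference antagonist with challenge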
NPY-Y1 ant conf: confirmation of human neuropeptide Y receptor Y1 antagonists; shares compounds with NPY-Y1 antag; HEK293-CNG NPY-Y1, membrane potential fluorescence, cAMP; NPY challenge against isoproterenol-raised cAMP; inhibition, % at 3.6 µM; 1,200 tested, 21% active; AID 1254; in the data active means inhibition above about 20%;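 further: 0% = vehicle with agonist plus stimulus and 100% = stimulus alone without agonist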
NPY-Y2 antag ct: human NPY-Y2 antagonism in NPY-Y1 counter-screen; shares compounds with NPY-Y1 antag; HEK293 NPY-Y2 CNG membrane potential fluorescence; cells given NPY, then isoproterenol; inhibition, % at 3.6 µM; 1,200 tested, 28% active;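 further: 0% = DMSO with agonist challenge and 100% = reference antagonist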
* marks the source's active call; other numbers are inactive results; nt = not tested or not shown. Rows were chosen to be rich in hits. Some 2.4% of all compounds tested hit in one or more screens of this group. Unless noted, no stated cut-off is given here; in the data, active means inhibition above about 17%; inactive means the rest.

SMILES | S1P4 antagonist | NPY2 pot ag | S1P4 agonist | NPY-Y1 antag | NPY1 pot ag | NPY Y2 blocker | NPY-Y1 ant conf | NPY-Y2 antag ct
COc1ccc2sc(N(CCN(C)C)C(=O)c3cc(Cl)sc3Cl)nc2c1 | 7 | -31 | 1 | 6 | -1 | nt | nt | nt
CC(OC(=O)CC(NC(=O)c1ccccc1Cl)c1ccccc1)C(=O)Nc1cccc(Cl)c1Cl (configuration not stated) | -6 | -16 | -1 | 30* | -47 | 9 | 27* | 17*
CCNC(=O)CP(=O)(c1ccccc1)c1ccccc1 | -20 | 8 | 0 | 3 | 10 | 0 | nt | nt
CC1(C)CC(=O)C=C(NNC(=O)OC(C)(C)C)C1 | -2 | -5 | 1 | 22* | -13 | nt | -2 | 1
COC(=O)c1c(NC(=O)C2CCCCC2C(=O)O)sc2c1CCCCC2 (configuration not stated) | 6 | -5 | 1 | 89* | 0 | nt | 8 | 5
Cc1c(C2C(C#N)=C(N)OC3=C2C(=O)CCC3)cnn1C (configuration not stated) | 2 | -4 | 1 | 3 | 11 | -1 | nt | nt
C[C@]1(C(=O)NCCN2CCOCC2)C=C[C@@H](Cc2ccccc2)N1C(=O)c1ccccc1 | 14 | 1 | 0 | -1 | -12 | -2 | nt | nt
CCOC(=O)c1sc(N(Cc2ccccc2)C(=O)COC(=O)c2ccccc2O)nc1C | -10 | -4 | 1 | 20* | -45 | 13 | 16 | 8
CCN(CC)CCNC(=S)NC(=O)c1cn(-c2ccccc2)nc1-c1ccc(OC)cc1 | -12 | -43 | 0 | 26* | -43 | nt | 17 | 32*
COc1ccc(OCC(O)CNC(=O)c2cccs2)cc1 (configuration not stated) | 3 | 8 | 1 | nt | 2 | nt | nt | nt
CCN(CC)CCNc1ncnc2c1sc1nc(N3CCOCC3)c3c(c12)CC(C)(C)SC3 | -12 | -21 | -2 | 8 | -45 | 5 | nt | nt
O=C(Nc1cccc(Cl)c1)c1csc(-c2ccccc2)n1 | -3 | -40 | 2 | 23* | -22 | 16 | 6 | 8
c1ccc(CN2C3=NCCN3c3ccccc32)cc1 | -10 | -2 | 3 | 3 | -19 | 3 | nt | nt
CCOC(=O)CNC(=O)C12CC3CC(CC(C3)C1)C2 | -2 | 7 | 1 | 5 | 10 | nt | nt | nt
CCN(CC)S(=O)(=O)c1ccc2oc(SCC3CN=C(c4ccc(OC)cc4)S3)nc2c1 (configuration not stated) | -5 | -15 | -1 | -4 | 24 | 2 | nt | nt
O=C(COC(=O)CCSc1ccc(Cl)cc1)NCc1ccccc1 | -29 | -12 | -1 | 22* | -26 | 15 | 8 | 10
CN(C)CCN1C(=O)C(=O)/C(=C(/O)c2ccc3c(c2)OCCO3)C1c1ccccn1 (configuration not stated) | 2 | -6 | 2 | nt | -3 | nt | nt | nt
O=C(COC(=O)CCC(=O)c1ccc(Cl)cc1)NCc1ccco1 | -8 | -23 | -1 | 22* | -24 | nt | 5 | 4
Cc1ccccc1/C=N/NC(=O)CSc1nc2ccccc2o1 | 6 | -7 | 1 | 13 | 9 | 10 | nt | nt
CCOC(=O)CC1C(=O)NCCN1C(=O)c1cc2c(=O)n3ccccc3nc2s1 (configuration not stated) | 1 | -17 | -1 | 98* | -10 | 3 | 1 | 3
CCCCOC(=O)C[N+](C)(C)CCOC1CC2CCC1(C)C2(C)C (configuration not stated) | -5 | -9 | 1 | 28* | -28 | 5 | 8 | 9
COc1cccc(-c2noc(C3CCCN(S(=O)(=O)c4cccc(Cl)c4C)C3)n2)c1 (configuration not stated) | 6 | -5 | 0 | 30* | 2 | 6 | 11 | 13
Cc1oc2c(c1C(=O)c1ccc(Cl)cc1)C(=O)C(=O)c1ccccc1-2 | 0 | 1 | 2 | 26* | -22 | 9 | 9 | 12
OCCOc1cccc(CN2CCC(CO)(CCOc3ccccc3)CC2)c1 | -16 | 3 | 4 | 7 | 9 | nt | nt | nt
